Bioassay records from PubChem BioAssay.
IDH1 mut inh – inhibitors of human IDH1 R132H; IDH1 R132H reductase, diaphorase/resazurin fluorescence, 60 min; AID 624101; 0.18% of 70,000 active; O75874; inhibition, % at 10 µM; in the data active = inhibition above about 34%; inconclusive = no clear call, values can overlap the other calls; inactive = below about 11%
Target sequence (O75874 whole entry R132H): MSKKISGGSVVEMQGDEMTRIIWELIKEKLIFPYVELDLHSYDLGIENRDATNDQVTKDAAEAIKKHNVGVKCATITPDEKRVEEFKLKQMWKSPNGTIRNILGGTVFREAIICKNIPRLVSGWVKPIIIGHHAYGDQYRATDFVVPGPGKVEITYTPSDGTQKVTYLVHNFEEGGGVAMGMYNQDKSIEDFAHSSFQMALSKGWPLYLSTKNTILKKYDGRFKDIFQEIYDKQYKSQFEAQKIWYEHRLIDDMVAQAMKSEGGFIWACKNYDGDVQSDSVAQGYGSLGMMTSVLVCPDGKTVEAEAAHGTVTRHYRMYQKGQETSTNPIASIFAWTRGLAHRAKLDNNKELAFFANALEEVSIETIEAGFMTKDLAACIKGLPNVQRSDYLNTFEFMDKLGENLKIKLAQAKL
T cruzi growth-1 – T. cruzi proliferation inhibition | T. cruzi beta-gal in NIH3T3, GalScreen luminescence, 90 h | inhibition, % at 8.34 µM | 5.9% of 77,000 active | AID 624255;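 active = mean inhibition above about 93%, with at least 55% of replicates each passing it, limit read from the data, passing the limit was not always enough; inconclusive = only one of those two conditions holds; inactive = neither condition holds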
GASC1 inh – blocks human GASC-1 (KDM4C) demethylase activity; Q9H3R0; GST-KDM4C 2-372, H3K9me3 peptide, LANCE TR-FRET; inhibition, % at 12.5 µM; 0.15% of 96,000 active; AID 720574;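 active = mean replicate inhibition above about 25%, with at least 55% of replicates also reaching it, limit read from the data, passing the limit was not always enough; inconclusive = only one of those two conditions met; inactive = neither condition met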
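material = GST-tagged GASC-1 (JMJD2C) catalytic fragment, aa 2-372 | amount = enzyme final amount 10 nM | medium = HEPES buffer, pH 7.5, plus ascorbate | also added = H3K9me3 peptide substrate, Fe(II), 2-oxoglutarate | dosing = single dose | times = 30 min demethylation and 1 h detection at room temperature | detection = LANCE TR-FRET | read-out basis = Fall in 671/618 emission ratio as inhibition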
T cruzi growth-2 – inhibitors of T. cruzi proliferation | T. cruzi beta-gal in NIH3T3, GalScreen luminescence, 90 h | shares compounds with T cruzi growth-1 | 72% of 5,600 active | inhibition, % at 8.35 µM;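 active = mean replicate inhibition above about 95% and at least 55% of replicates individually reaching it, limit read from the data; inconclusive = only one of the two criteria is met; inactive = neither criterion is met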
T cruzi growth-3 – blocks T. cruzi growth in NIH3T3 host cells; shares compounds with T cruzi growth-1; T. cruzi beta-gal in NIH3T3, GalScreen luminescence, 90 h; inhibition, % at 2.09 µM; 21% of 5,600 active;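 active = mean inhibition above about 95%, with at least 55% of replicates also reaching it, limit read from the data; inconclusive = meets just one of the two conditions; inactive = meets neither condition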
3T3 cytotox – cytotoxicity in mouse NIH/3T3 fibroblasts; shares compounds with T cruzi growth-1; NIH/3T3 viability, CellTiter-Glo ATP luminescence, 90 h; cytotoxicity (signal decrease), % at 8.35 µM; 14% of 5,600 active;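 active = mean signal decrease across replicates above about 35% based on untreated-well scatter, with enough replicates individually passing, limit read from the data; inconclusive = no rule stated though some were filed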
3T3 cytotox 2 – kills mouse NIH/3T3 fibroblasts; shares compounds with T cruzi growth-1; 56% of 5,600 active; AID 651744; inhibition, % at 24.9 µM; NIH/3T3 viability, CellTiter-Glo ATP luminescence, 90 h;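 active = mean loss of cell viability signal at or above a set limit, and enough replicates individually reaching it; inconclusive = meets only the mean limit or only the replicate share; inactive = meets neither condition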
Hits are given with their value; n = inactive; u = inconclusive; x = not tested or not shown; ! = not confirmed by another sample. Shown is part of a subset that was picked to be rich in hits.

SMILES | IDH1 mut inh | T cruzi growth-1 | GASC1 inh | T cruzi growth-2 | T cruzi growth-3 | 3T3 cytotox | 3T3 cytotox 2
Cc1cc(NS(=O)(=O)c2ccc(NC(=O)c3oc4cc(C)c(C)cc4c3C)cc2)nc(C)n1 | n | x | x | x | x | x | x
C[C@H]1CN([C@@H](C)CO)S(=O)(=O)c2ccc(C#CC(C)(C)O)cc2O[C@@H]1CN(C)Cc1ccc(-c2ccccc2)cc1 | x | 118.3 | n | 98.4 | 112.3 | 119.8 | 103.7
C[C@@H]1CN([C@@H](C)CO)S(=O)(=O)c2ccc(/C=C/c3ccccc3)cc2O[C@@H]1CN(C)Cc1ccccc1 | n | 99.8 | n | 97.3 | 110.0 | n | 81.4
O=C(c1ccccc1F)N1CC2(C1)[C@H](c1ccccc1)[C@H](CO)N2CC1CC1 | x | x | n | x | x | x | x
Cc1ccc(S(=O)(=O)Nc2ccc3c(c2)CC(=O)N([C@H](C)CO)C[C@H](C)[C@@H](CN(C)Cc2ccc4c(c2)OCO4)O3)cc1 | n | 106 | n | 104 | 99 | n | 25
C[C@@H]1CN([C@H](C)CO)C(=O)Cc2cc(NC(=O)c3ccncc3)ccc2O[C@H]1CN(C)Cc1ccc(C(F)(F)F)cc1 | n | 105.8 | n | 103.8 | n | n | 63.3
C[C@@H]1CN([C@H](C)CO)C(=O)c2cccc(NC(=O)Nc3ccc(C(F)(F)F)cc3)c2O[C@@H]1CN(C)CC1CC1 | n | n | n | x | x | x | x
C[C@@H]1CN([C@H](C)CO)S(=O)(=O)c2ccc(C#Cc3ccc(F)cc3)cc2O[C@H]1CN(C)C(=O)NC1CCCCC1 | x | n | n | x | x | x | x
C[C@@H]1CN([C@@H](C)CO)C(=O)c2cccc(NC(=O)Nc3ccc(F)cc3)c2O[C@H]1CN(C)Cc1ccc(Oc2ccccc2)cc1 | n | u | n | 96 | n | n | 55
C[C@@H]1CN([C@H](C)CO)S(=O)(=O)c2ccc(C#CCN(C)C)cc2O[C@@H]1CN(C)C(=O)CC1CC1 | n | n | n | x | x | x | x
Cc1ccc(-c2nc3ccccc3s2)cc1NC(=O)COc1ccc(Cl)cc1 | n | x | x | x | x | x | x
COc1ccccc1NC(=O)N1C[C@@H](O)COC[C@@H]2O[C@@H](CC(=O)NCCc3ccccc3)CC[C@H]21 | x | n | n | x | x | x | x
COc1ccc(S(=O)(=O)N(C)C[C@@H]2OCCCC[C@H](C)Oc3ccc(NC(=O)C4CCCCC4)cc3C(=O)N([C@H](C)CO)C[C@H]2C)cc1 | n | 99.0 | n | n | n | n | u
CC(C)CC#Cc1ccc2c(c1)O[C@H](CN(C)C(=O)c1cccnc1)[C@@H](C)CN([C@@H](C)CO)S2(=O)=O | n | n | n | x | x | x | x
OC[C@@H]1[C@@H](c2ccc(/C=C/c3ccccc3)cc2)[C@@H]2CN(Cc3cncnc3)CCCCN12 | x | n | n | x | x | x | x
CCn1ncc(Cl)c1C(=O)NCc1ccco1 | n | x | x | x | x | x | x
C/C=C/c1ccc2c(c1)O[C@@H](CN(C)C(=O)Cc1cccnc1)[C@H](C)CN([C@H](C)CO)S2(=O)=O | n | x | n | x | x | x | x
COc1cccc(NC(=O)N(C)C[C@H]2Oc3cc(-c4ccccc4F)ccc3S(=O)(=O)N([C@H](C)CO)C[C@@H]2C)c1 | n | u | n | 97.9 | n | n | u
CO[C@H]1CN(C)C(=O)c2ccc(NC(=O)C3CC3)cc2OC[C@@H](C)N(CCC(F)(F)F)C[C@@H]1C | n | n | n | x | x | x | x
Cc1c(Cl)cccc1N(CC(=O)Nc1ccc(I)cc1)S(C)(=O)=O | n | x | x | x | x | x | x
Cc1cc(C(C)(C)C)c(O)c(C(C)(C)C)c1 | n | x | x | x | x | x | x
COc1ccc(NC(=O)Nc2ccc3c(c2)C(=O)N([C@H](C)CO)C[C@H](C)[C@@H](CN(C)Cc2ccc(Cl)c(Cl)c2)OCCCC[C@H](C)O3)cc1 | x | 123.3 | n | u | 115.7 | n | n
CC1C=NC(S(=O)(=O)N2CC[C@@H]3[C@H]2c2cc(-c4cccc(F)c4)ccc2N(C)[C@H]3CO)=N1 (stereo partly specified) | x | u | n | 105 | n | n | n
C[C@H](CO)N1C[C@H](C)[C@H](CN(C)Cc2ccc3c(c2)OCO3)Oc2c(NC(=O)c3ccncc3)cccc2C1=O | n | 97 | n | n | n | n | n
CCCNC(=O)N(C)C[C@H]1Oc2cc(-c3ccncc3)ccc2S(=O)(=O)N([C@@H](C)CO)C[C@@H]1C | n | 96.7 | n | u | n | n | u
SMILES | IDH1 mut inh | T cruzi growth-1 | GASC1 inh | T cruzi growth-2 | T cruzi growth-3 | 3T3 cytotox | 3T3 cytotox 2
CC(=O)N1CCCCN2[C@H](CO)[C@@H](c3ccc(C#Cc4ccccc4F)cc3)[C@@H]2C1 | x | 113 | n | 108 | n | 36 | 101
COc1ccc(OCC(=O)Nc2cc(-c3nc4ccccc4o3)ccc2C)cc1 | n | x | x | x | x | x | x
CNC[C@H]1Oc2ncc(-c3cccc(C(=O)N(C)C)c3)cc2C(=O)N([C@H](C)CO)C[C@@H]1C | n | x | n | x | x | x | x
O=C(NC1CCC1)[C@@H]1[C@@H](CO)[C@@H]2Cn3c(ccc(-c4ccccc4F)c3=O)[C@@H]2N1Cc1ccncc1 | x | n | n | x | x | x | x
Cc1ccc(S(=O)(=O)Nc2ccc3c(c2)CC(=O)N([C@H](C)CO)C[C@H](C)[C@@H](CN(C)C(=O)Nc2ccc4c(c2)OCO4)O3)cc1 | x | n | n | x | x | x | x
COc1ccc(C#Cc2ccc([C@@H]3[C@@H](CO)N4CCCCN(C(=O)Nc5cccc(F)c5)C[C@@H]34)cc2)cc1 | x | n | n | x | x | x | x
COc1ccc(NC(=O)N(C)C[C@H]2OCCCC[C@@H](C)Oc3ccc(N(C)C)cc3C(=O)N([C@H](C)CO)C[C@@H]2C)cc1 | n | 105.2! | n | n | n | n | 34.0
Cc1cccc(S(=O)(=O)N2CCCCN3[C@@H](CO)[C@@H](c4ccc(C#CC5CC5)cc4)[C@@H]3C2)c1 | x | n | n | x | x | x | x
CCc1ccnc(NC(=O)CC2(CC(=O)O)CCCCC2)c1 | n | x | x | x | x | x | x
COc1cc2c(cc1NC(=O)CCCOc1ccccc1)oc1ccccc12 | n | x | x | x | x | x | x
CCCCCCCCCC(O)CC(O)CC(O)CC1CC=CC(=O)O1 (stereo unspecified) | n | x | x | x | x | x | x
C[C@@H]1CCCCO[C@H](CN(C)Cc2ccccc2)[C@@H](C)CN([C@H](C)CO)C(=O)c2cc(NC(=O)Nc3ccc(F)cc3)ccc2O1 | n | n | n | x | x | x | x
C[C@H](CO)N1C[C@H](C)[C@H](CN(C)C(=O)Nc2ccc3c(c2)OCO3)OCCCC[C@H](C)Oc2ccc(NC(=O)C3CCCCC3)cc2C1=O | x | 97.3 | n | 108.6 | n | n | n
CCCN1[C@H](C(=O)N[C@H](C)c2ccccc2)[C@@H](CO)[C@@H]2Cn3c(ccc(-c4ccc(F)cc4)c3=O)[C@@H]21 | x | n | n | x | x | x | x
O=C(N/N=C/c1ccc2ccccc2c1O)c1ccccn1 | n | x | x | x | x | x | x
